Measurements pooled from the literature.
Lines come from different studies, so protocols differ.

With `COC(=O)c1cc(-c2cccc(NC(=S)NC3CCCCC3)c2)on1` the MIC was over 64 µg/mL (Mycobacteroides chelonae; microbial growth, broth dilution; ATCC35752; 48 h).
For `C#Cc1ccc(/C=C/c2nc3ccccc3c(=O)n2-c2cccc(O)c2)cc1`, the MIC was 32 µg/mL (Enterococcus faecium; microbial growth, broth dilution; NCTC7171).
`COc1cc(OC)c(C=C2C(O)=Nc3ccccc32)c(OC)c1` gave an IC50 of 58.5 nM (MB002; cell growth or viability; 7 days).
`CC[C@H](C)[C@@H]([C@@H](CC(=O)N1CCC[C@H]1[C@H](OC)[C@@H](C)C(=O)N[C@@H](Cc1ccccc1)C(=O)O)OC)N(C)C(=O)[C@@H](NC(=O)[C@H](C(C)C)N(C)C(=O)CCc1cn(CCOCCOCCOCCOCC(=O)NCc2ccc(CN3C(=O)[C@H]4CC(=O)N[C@H](C(=O)O)CC(=O)NCC(=O)N[C@@H](CCCNC(=N)N)C(=O)NC[C@H]3C(=O)N4)cc2)nn1)C(C)C` gave an IC50 of over 1000 nM (M21; cell growth or viability, MTT; 72 h).
For `O=c1c2ccccc2nc(/C=C/c2ccc(C(F)(F)F)cc2)n1-c1cccc(O)c1`, the MIC was 32 µg/mL (Enterococcus faecium; microbial growth, broth dilution; NCTC7171).
For `O=C1[O][Pt]2([NH][C@@H]3CCCC[C@H]3[NH]2)[O]C1=O`, the IC50 was 2330 nM (HD-MB03; cell growth or viability; 7 days).
`O=C(Nc1cccc(-c2cc(C(=O)O)no2)c1)Nc1ccc(Cl)c(Cl)c1` gave an MIC of over 64 µg/mL (Mycobacteroides chelonae; microbial growth, broth dilution; ATCC35752; 48 h).
With `Cc1ccc(-c2nc3ccc(C)cn3c2CC(=O)N(C)C)cc1` the MIC was over 50 µM (Mycobacteroides chelonae; microbial growth; 72 h).
`N.N.[Cl][Pt][Cl]` gave an IC50 of 84400 nM (CCD 19Lu; cell growth or viability; 48 h).
`CCCCCCNC(=S)Nc1cccc(-c2cc(C(=O)OC)no2)c1` has an MIC of over 64 µg/mL (Mycobacteroides chelonae; microbial growth, broth dilution; ATCC35752; 48 h).
The IC50 of `O=C(NOC[C@H](O)CO)c1ccc(F)c(F)c1Nc1ccc(I)cc1F` is reported as over 10000 nM (MB002; cell growth or viability; 7 days).
The MIC of `O=c1c2ccccc2nc(/C=C/c2ccco2)n1-c1cccc(O)c1` is reported as over 128 µg/mL (Enterococcus faecium; microbial growth, broth dilution; NCTC7171).
